This passage reports Change in weight and T/C results from ChEMBL document CHEMBL1123214, “(o- and p-Nitrobenzyloxycarbonyl)-5-fluorouracil derivatives as potential conjugated bioreductive alkylating agents” (1986).

Holding throughout (assay type): functional
Assay [1] relates to Mus musculus. The experiment in a line: Compound was tested for the effect on the survival time of the mice bearing P388 leukemia at dose 60 mg/kg. In a few lines: (§1)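 Ascites cells were taken from donor CDF₁ mice with 7-day growths, spun, diluted 10-fold in isotonic saline and set to 10⁷ cells/mL. About 10⁶ cells were given ip per mouse. Drug was homogenized in 20% aqueous Tween 80, made up in saline, and given ip once daily for 6 days from 24 h after implant. Vehicle controls were included. Read-out was survival time, as T/C × 100, with % weight change as toxicity.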

The test system of assay [2] is Mus musculus. Nature of the assay: Compound was tested for the effect on the survival time of the mice bearing P388 leukemia at dose 80 mg/kg. In a few lines: as §1
Assay [3] has as its system Mus musculus. The experiment in a line: Compound was tested for the effect on the survival time of the mice bearing P388 leukemia at dose 20 mg/kg. In a few lines: as §1
Assay [4] deals with Mus musculus. Nature of the assay: Compound was tested for the effect on the survival time of the mice bearing P388 leukemia at dose 100 mg/kg. In a few lines:
as §1

In assay [5] the test system is Mus musculus. The experiment in a line: Compound was tested for the effect on the survival time of the mice bearing Sarcoma 180 ascites at dose of 40 mg/kg; ratio of survival time of treated and control. In short, it runs like this:
as §1

Assay [6] concerns Mus musculus. Nature of the assay: Compound was tested for the effect on the survival time of the mice bearing P388 leukemia at dose 60 mg/kg; ratio of survival time of treated and control. In short, it runs like this: as §1
Assay [7] has as its system Mus musculus. Nature of the assay: Compound was tested for the effect on the survival time of the mice bearing P388 leukemia at dose 40 mg/kg. In a few lines:
as §1

For assay [8], the system named is Mus musculus. Nature of the assay: Compound was tested for the effect on the survival time of the mice bearing P388 leukemia at dose 100 mg/kg; ratio of survival time of treated and control. In short, it runs like this: as §1
For assay [9], the system named is Mus musculus. Nature of the assay: Compound was tested for the effect on the survival time of the mice bearing Sarcoma 180 ascites at dose of 20 mg/kg; ratio of survival time of treated and control. In a few lines: as §1
In assay [10] the test system is Mus musculus. The experiment in a line: Compound was tested for the effect on the survival time of the mice bearing P388 leukemia at dose 40 mg/kg; ratio of survival time of treated and control. In a few lines:
as §1

For assay [11], the system named is Mus musculus. Nature of the assay: Compound was tested for the effect on the survival time of the mice bearing Sarcoma 180 ascites at dose of 10 mg/kg. In short, it runs like this: as §1
Assay [12] relates to Mus musculus. The experiment in a line: Compound was tested for the effect on the survival time of the mice bearing Sarcoma 180 ascites at dose of 40 mg/kg. In a few lines:
as §1

In assay [13] the test system is Mus musculus. The experiment in a line: Compound was tested for the effect on the survival time of the mice bearing Sarcoma 180 ascites at dose of 20 mg/kg. In short, it runs like this:
as §1

The subject of assay [14] is Mus musculus. The experiment in a line: Compound was tested for the effect on the survival time of the mice bearing Sarcoma 180 ascites at dose of 10 mg/kg; ratio of survival time of treated and control. In short, it runs like this: as §1
Assay [15] deals with Mus musculus. Nature of the assay: Compound was tested for the effect on the survival time of the mice bearing P388 leukemia at dose 200 mg/kg; ratio of survival time of treated and control. In a few lines: as §1
The test system of assay [16] is Mus musculus. Nature of the assay: Compound was tested for the effect on the survival time of the mice bearing P388 leukemia at dose 200 mg/kg. In short, it runs like this: as §1
Assay [17] has as its system Mus musculus. Nature of the assay: Compound was tested for the effect on the survival time of the mice bearing P388 leukemia at dose 20 mg/kg; ratio of survival time of treated and control. In a few lines:
as §1

For assay [18], the system named is Mus musculus. Nature of the assay: Compound was tested for the effect on the survival time of the mice bearing P388 leukemia at dose 80 mg/kg; ratio of survival time of treated and control. In a few lines:
as §1

For assay [19], the system named is Mus musculus. Nature of the assay: Compound was tested for the effect on the survival time of the mice bearing P388 leukemia at dose 25 mg/kg. In a few lines: as §1
Assay [20] concerns Mus musculus. Nature of the assay: Compound was tested for the effect on the survival time of the mice bearing P388 leukemia at dose 50 mg/kg; ratio of survival time of treated and control. In short, it runs like this:
as §1

The subject of assay [21] is Mus musculus. The experiment in a line: Compound was tested for the effect on the survival time of the mice bearing P388 leukemia at dose 25 mg/kg; ratio of survival time of treated and control. In a few lines: as §1
Assay [22] relates to Mus musculus. The experiment in a line: Compound was tested for the effect on the survival time of the mice bearing P388 leukemia at dose 50 mg/kg. In short, it runs like this:
as §1

As to `O=C(Cc1ccc([N+](=O)[O-])cc1)On1c(=O)[nH]cc(F)c1=O`, the Change in weight in [1] is given as -2.9%; in assay [2] it was -5.8%; in assay [3] it was 5.6%; in assay [4], -11.6%; in [7], 0%; in [11], 9.6%. In addition, the Change in weight is -7.6% in assay [12], 2.7% in [13] and -10.7% in assay [16]. The T/C in assay [5] was 332; in assay [6], 196; in assay [8] it was 158; in [9], 124; in assay [10], 190; in assay [14], 159. The results for the T/C in [15], in assay [17] and in [18] were 64, 165 and 212, respectively.

As for `O=c1[nH]cc(F)c(=O)[nH]1` [FLUOROURACIL], the Change in weight was -12.5% in assay [3] and -3.4% in assay [13]. Besides, the T/C worked out at 277 in [9] and 185 in assay [17].

As to `O=c1c(F)cn(C2CCCO2)c(=O)n1Cc1ccccc1[N+](=O)[O-]` (stereo not drawn), the Change in weight in assay [4] is recorded as 13.7%; in assay [19], 10.3%; in assay [22], 7.8%. Further, the T/C was 96 in [8], 96 in assay [20] and 90 in assay [21].

As for `O=c1[nH]c(=O)n(Cc2ccccc2[N+](=O)[O-])cc1F`, the results for the Change in weight in [4], in [19] and in assay [22] were 20.8%, 13.3% and 10%, respectively. For the same compound, the T/C is recorded as 88 in assay [8], 92 in [20] and 90 in assay [21].

On to `O=C(Cc1ccc([N+](=O)[O-])cc1)On1cc(F)c(=O)n(OC(=O)Cc2ccc([N+](=O)[O-])cc2)c1=O`, for which the Change in weight is -5.5% in assay [1], -7.4% in assay [2] and -2.7% in assay [7]. For the same compound, the T/C in [6] turned out to be 149; in assay [10], 136; in assay [18], 158.

`O=c1c(F)cn(Cc2ccccc2[N+](=O)[O-])c(=O)n1Cc1ccccc1[N+](=O)[O-]`: the Change in weight in assay [4] stood at 22.4%; in assay [19], 17.8%; in [22], 15%. Besides, the results for the T/C in assay [8], in [20] and in [21] were 86, 88 and 90, respectively.

Take `O=c1[nH]c(=O)n(C2CCCO2)cc1F` (stereo not drawn) [TEGAFUR]: the Change in weight in [1] is listed as 12.2%. In assay [6], the T/C is on record as 100.
